Test results from ChEMBL document CHEMBL2429865, “Withaferin A, a steroidal lactone from Withania somnifera, induces mitotic catastrophe and growth arrest in prostate cancer cells” (2013).
Active and inactive are the calls of the source. No cut-off for these calls is given here.

Experiments:
PC-3 [1] = assay: Mitotic arrest in human PC3 cells assessed as punctate distribution of Aurora B in centromeric region of chromosomes by DAPI staining-based confocal microscopic analysis; format: functional, cell-based
Summary of the method: (§1)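 PC-3 cells on coverslips are grown to 60% confluence and treated for 24 h. They are fixed in 4% paraformaldehyde for 20 min at room temperature, permeabilized with 0.2% Triton X-100 for 20 min, and immunostained for pH3 (Ser10), Aurora B or α-tubulin with Alexa Fluor secondaries, rhodamine-phalloidin and DAPI. Imaging is by laser scanning confocal microscopy.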

PC-3 [2] = assay: Upregulation of Aurora B protein expression in human PC3 cells at IC50 after 12 to 48 hrs by Western blotting analysis; format: functional, cell-based
[3] = biological target: Cyclin-dependent kinase 1 (Homo sapiens) (UniProt P06493); assay: Reduction in CDC2 phosphorylation at Tyr15 in human PC3 cells at 1 uM after 12 to 24 hrs by Western blotting analysis; format: cell-based; details: PC-3
Cyclin-dependent kinase 1 (Homo sapiens), sequence (P06493 whole entry, looked up): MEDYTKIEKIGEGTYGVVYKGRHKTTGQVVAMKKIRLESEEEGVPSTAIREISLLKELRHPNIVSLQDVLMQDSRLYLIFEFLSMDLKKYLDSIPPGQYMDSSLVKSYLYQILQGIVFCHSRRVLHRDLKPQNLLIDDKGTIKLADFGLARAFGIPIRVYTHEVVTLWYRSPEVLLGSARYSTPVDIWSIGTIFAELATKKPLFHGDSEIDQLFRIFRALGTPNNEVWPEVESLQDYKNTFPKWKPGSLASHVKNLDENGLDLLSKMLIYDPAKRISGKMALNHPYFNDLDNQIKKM
Summary of the method: (§2)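 PC-3 cells are treated with 1 μM for various times. Lysates are made in M-PER buffer with protease inhibitor cocktail, and 25 μg protein is immunoblotted for pWee1 (Ser642), Wee1, pCdc2 (Tyr15), Cdc25C (Ser216) and Myt-1, with β-actin as loading control.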

DU-145 [4] = assay: Induction of cell cycle arrest in human DU145 cells assessed as accumulation at G2/M phase at 1 uM after 48 hrs by propidium iodide staining-based flow cytometry (reference value: 22%); format: functional
[5] = biological target: Cyclin-dependent kinase 1/cyclin B1 (Homo sapiens) (UniProt P06493+P14635); assay: Activation of Cdc2/cyclin B in human PC3 cells; format: cell-based; details: PC-3
Cyclin-dependent kinase 1/cyclin B1 (Homo sapiens), sequence (P06493 whole entry, looked up): as above
Cyclin-dependent kinase 1/cyclin B1 (Homo sapiens), sequence (P14635 whole entry, looked up): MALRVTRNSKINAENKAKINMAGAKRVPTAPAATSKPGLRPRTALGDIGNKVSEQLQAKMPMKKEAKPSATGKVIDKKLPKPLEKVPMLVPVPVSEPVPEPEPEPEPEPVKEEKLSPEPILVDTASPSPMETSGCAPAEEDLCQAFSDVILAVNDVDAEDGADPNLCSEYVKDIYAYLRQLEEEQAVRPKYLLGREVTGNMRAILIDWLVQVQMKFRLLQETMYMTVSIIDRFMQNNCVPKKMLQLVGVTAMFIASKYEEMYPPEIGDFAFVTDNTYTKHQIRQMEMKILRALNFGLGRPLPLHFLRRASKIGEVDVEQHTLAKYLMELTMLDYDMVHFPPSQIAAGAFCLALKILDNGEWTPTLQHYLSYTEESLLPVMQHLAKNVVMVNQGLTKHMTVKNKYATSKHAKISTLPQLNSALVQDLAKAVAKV
Summary of the method: (§3)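 Lysates of vehicle- or drug-treated PC-3 cells are diluted in kinase buffer and added to wells precoated with recombinant Cdc25C substrate. Phosphorylation is started with Mg2+ and ATP. Phospho-Cdc25C Ser216 is detected with an HRP-conjugated antibody and TMB colour with stop reagent. The Cdc2-cyclin B1 line uses a parallel kit of the same format.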

PC-3 [6] = assay: Upregulation of p21 mRNA expression in human PC3 cells at IC50 after 12 to 48 hrs by SYBR green staining-based RT-PCR analysis; format: functional, cell-based
DU-145 [7] = assay: Induction of cell cycle arrest in human DU145 cells assessed as accumulation at G2/M phase at 1 uM after 24 hrs by propidium iodide staining-based flow cytometry (reference value: 22%); format: functional
[8] = biological target: Wee1-like protein kinase (Homo sapiens) (UniProt P30291); assay: Induction of Wee1 phosphorylation at Ser642 in human PC3 cells at 1 uM after 12 to 24 hrs by Western blotting analysis; format: cell-based; details: PC-3; summary of the method: as §2
Wee1-like protein kinase (Homo sapiens), sequence (P30291 whole entry, looked up): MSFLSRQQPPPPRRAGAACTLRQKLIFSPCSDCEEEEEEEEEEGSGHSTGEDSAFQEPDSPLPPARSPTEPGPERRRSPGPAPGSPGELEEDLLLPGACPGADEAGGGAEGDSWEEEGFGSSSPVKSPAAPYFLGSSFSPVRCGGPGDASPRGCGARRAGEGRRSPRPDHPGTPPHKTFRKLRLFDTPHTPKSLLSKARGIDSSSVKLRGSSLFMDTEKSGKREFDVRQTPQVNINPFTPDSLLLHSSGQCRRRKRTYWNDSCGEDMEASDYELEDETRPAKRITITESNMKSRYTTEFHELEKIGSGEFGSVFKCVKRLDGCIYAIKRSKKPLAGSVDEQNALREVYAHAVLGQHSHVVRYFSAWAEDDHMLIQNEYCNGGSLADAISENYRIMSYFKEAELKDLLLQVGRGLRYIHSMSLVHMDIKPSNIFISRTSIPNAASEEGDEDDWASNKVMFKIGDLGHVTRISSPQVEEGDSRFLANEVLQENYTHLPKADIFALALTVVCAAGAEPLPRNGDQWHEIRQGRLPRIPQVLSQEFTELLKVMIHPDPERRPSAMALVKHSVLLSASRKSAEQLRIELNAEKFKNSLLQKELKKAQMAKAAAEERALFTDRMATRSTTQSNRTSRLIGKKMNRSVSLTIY

PC-3 [9] = assay: Mitotic arrest in human PC3 cells assessed as accumulation of phosphorylated histone H3 in nucleus by DAPI staining-based confocal microscopic analysis; format: functional, cell-based; summary of the method: as §1
PC-3 [10] = assay: Downregulation of cyclin B1 protein expression in human PC3 cells at IC50 after 12 to 48 hrs by Western blotting analysis; format: functional, cell-based
DU-145 [11] = assay: Growth inhibition of human DU145 cells assessed as loss of cell viability after 24 hrs by trypan blue exclusion assay; format: functional, cell-based
Summary of the method: (§4)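 PC-3 (DMEM) and DU-145 (RPMI-1640) cells, with 10% heat-inactivated FBS, are seeded at 3×10⁵ cells/well, cultured 24 h, then exposed to 0.5, 1, 2, 3 and 4 μM for 24 h at 37°C, 5% CO₂. DMSO is ≤0.002%. Viable cells are counted by trypan blue exclusion on a hemocytometer and expressed as % of DMSO control. IC50 is calculated. Mean ± SEM of three independent experiments.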

PC-3 [12] = assay: Induction of cell cycle arrest in human PC3 cells assessed as accumulation at G2/M phase at 1 uM after 48 hrs by propidium iodide staining-based flow cytometry (reference value: 25.3%); format: functional
PC-3 [13] = assay: Mitotic arrest in human PC3 cells assessed as defect in depolymerization of tubulin-alpha by DAPI staining-based confocal microscopic analysis; format: functional, cell-based; summary of the method: as §1
PC-3 [14] = assay: Downregulation of Myt-1 protein expression in human PC3 cells at 1 uM after 12 to 48 hrs by Western blotting analysis; format: functional, cell-based; summary of the method: as §2
PC-3 [15] = assay: Growth inhibition of human PC3 cells assessed as loss of cell viability after 24 hrs by trypan blue exclusion assay; format: functional, cell-based; summary of the method: as §4
PC-3 [16] = assay: Upregulation of p21 protein expression in human PC3 cells at IC50 after 12 to 48 hrs by Western blotting analysis; format: functional, cell-based
PC-3 [17] = assay: Downregulation of cyclin A2 protein expression in human PC3 cells at IC50 after 12 to 48 hrs by Western blotting analysis; format: functional, cell-based
[18] = biological target: Tubulin alpha (Homo sapiens) (UniProt P0DPH7+P68366+Q71U36+P68363+Q9BQE3+Q6PEY2+A6NHL2+Q9NY65); assay: Inhibition of tubulin-alpha (unknown origin) polymerization by fluorescence-based assay; format: protein assay; details: TDE = time-dependent effect
PC-3 [19] = assay: Downregulation of cyclin E2 protein expression in human PC3 cells at IC50 after 12 to 48 hrs by Western blotting analysis; format: functional, cell-based
[20] = biological target: Cyclin-dependent kinase 1 (Homo sapiens) (UniProt P06493); assay: Reduction in CDC2 phosphorylation at Tyr15 in human PC3 cell cytoplasm at 1 uM after 24 hrs by immunofluorescence assay; details: PC-3
Summary of the method: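 PC-3 cells on coverslips at 60% confluence are treated with drug or DMSO for 24 h. They are fixed in 4% paraformaldehyde, permeabilized with 0.2% Triton X-100, and immunostained for pCdc2 (Tyr15) with Alexa Fluor secondary and DAPI counterstain. Images are taken by fluorescence/confocal microscopy.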

DU-145 [21] = assay: Cell cycle arrest in human DU145 cells assessed as accumulation at G2/M phase at 1 uM after 8 hrs by propidium iodide staining-based flow cytometry; format: functional
PC-3 [22] = assay: Cell cycle arrest in human PC3 cells assessed as accumulation at G2/M phase at 1 uM after 8 hrs by propidium iodide staining-based flow cytometry; format: functional
[23] = biological target: T1, M-phase inducer phosphatase 3 (Homo sapiens) (UniProt P30307); assay: Reduction in CDC25C phosphorylation at Ser216 in human PC3 cells at 1 uM after 12 to 24 hrs by Western blotting analysis; format: cell-based; details: PC-3; summary of the method: as §2
T1 sequence (whole entry): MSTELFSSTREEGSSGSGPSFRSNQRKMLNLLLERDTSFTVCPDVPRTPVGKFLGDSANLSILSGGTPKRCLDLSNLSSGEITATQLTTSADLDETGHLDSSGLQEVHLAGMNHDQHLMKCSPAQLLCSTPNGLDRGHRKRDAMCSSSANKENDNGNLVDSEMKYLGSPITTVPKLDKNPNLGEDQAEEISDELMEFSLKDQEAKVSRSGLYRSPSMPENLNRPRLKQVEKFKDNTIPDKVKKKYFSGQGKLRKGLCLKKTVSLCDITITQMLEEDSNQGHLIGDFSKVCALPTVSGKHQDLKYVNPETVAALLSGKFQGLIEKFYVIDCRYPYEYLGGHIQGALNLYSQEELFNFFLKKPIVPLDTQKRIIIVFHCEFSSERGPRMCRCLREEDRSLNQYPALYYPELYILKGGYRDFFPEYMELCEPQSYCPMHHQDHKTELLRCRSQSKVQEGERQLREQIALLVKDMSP

PC-3 [24] = assay: Effect on 14-3-3 protein expression in human PC3 cells at IC50 after 12 to 48 hrs by Western blotting analysis; format: functional, cell-based
[25] = biological target: T2, Serine/threonine-protein kinase Chk1 (Homo sapiens) (UniProt O14757); assay: Reduction in CHK1 phosphorylation at Ser345 in human PC3 cells at IC50 after 12 to 48 hrs by Western blotting analysis; format: cell-based; details: PC-3
T2 sequence (whole entry): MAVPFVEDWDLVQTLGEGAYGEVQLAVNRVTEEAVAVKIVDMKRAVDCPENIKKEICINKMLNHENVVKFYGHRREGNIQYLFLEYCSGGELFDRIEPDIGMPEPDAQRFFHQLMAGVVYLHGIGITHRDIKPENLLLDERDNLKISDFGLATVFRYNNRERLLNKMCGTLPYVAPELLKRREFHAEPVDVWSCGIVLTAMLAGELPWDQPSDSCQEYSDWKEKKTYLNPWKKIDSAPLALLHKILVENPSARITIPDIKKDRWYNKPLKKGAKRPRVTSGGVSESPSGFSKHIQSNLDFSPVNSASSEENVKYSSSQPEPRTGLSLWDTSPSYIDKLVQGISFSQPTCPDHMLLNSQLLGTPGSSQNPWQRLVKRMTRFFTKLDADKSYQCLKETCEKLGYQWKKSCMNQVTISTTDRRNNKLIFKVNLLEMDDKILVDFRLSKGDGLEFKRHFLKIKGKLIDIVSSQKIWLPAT

PC-3 [26] = assay: Induction of cell cycle arrest in human PC3 cells assessed as accumulation at G2/M phase at 1 uM after 24 hrs by propidium iodide staining-based flow cytometry (reference value: 28.3%); format: functional
[27] = biological target: Aurora kinase B (Homo sapiens) (UniProt Q96GD4); assay: Induction of Aurora B-mediated histone H3 phosphorylation at Ser10 in human PC3 cells after 12 to 48 hrs by Western blotting analysis; format: cell-based; details: PC-3
Aurora kinase B (Homo sapiens), sequence (Q96GD4 whole entry): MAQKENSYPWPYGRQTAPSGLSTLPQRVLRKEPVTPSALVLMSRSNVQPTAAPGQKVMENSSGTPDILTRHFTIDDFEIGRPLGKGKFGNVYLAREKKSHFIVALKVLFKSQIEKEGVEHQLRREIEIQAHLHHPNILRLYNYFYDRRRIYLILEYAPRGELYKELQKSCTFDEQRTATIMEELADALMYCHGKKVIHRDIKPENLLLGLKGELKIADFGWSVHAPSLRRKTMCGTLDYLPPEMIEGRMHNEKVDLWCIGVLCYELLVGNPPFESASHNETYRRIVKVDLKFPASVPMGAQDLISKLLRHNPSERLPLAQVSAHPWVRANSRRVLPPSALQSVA

[28] = biological target: T2, Serine/threonine-protein kinase Chk1 (Homo sapiens); assay: Activation of Chk1 in human PC3 cells assessed as phosphorylation of CDC25C at Ser216; format: cell-based; details: PC-3; summary of the method: as §3
PC-3 [29] = assay: Mitotic arrest in human PC3 cells assessed as distorted spindles and curving microtubule array by DAPI staining-based confocal microscopic analysis; format: functional, cell-based; summary of the method: as §1
[30] = biological target: Serine/threonine-protein kinase Chk2 (Homo sapiens) (UniProt O96017); assay: Reduction in CHK2 phosphorylation at Thr68 in human PC3 cells at IC50 after 12 to 48 hrs by Western blotting analysis; format: cell-based; details: PC-3
Serine/threonine-protein kinase Chk2 (Homo sapiens), sequence (O96017 whole entry): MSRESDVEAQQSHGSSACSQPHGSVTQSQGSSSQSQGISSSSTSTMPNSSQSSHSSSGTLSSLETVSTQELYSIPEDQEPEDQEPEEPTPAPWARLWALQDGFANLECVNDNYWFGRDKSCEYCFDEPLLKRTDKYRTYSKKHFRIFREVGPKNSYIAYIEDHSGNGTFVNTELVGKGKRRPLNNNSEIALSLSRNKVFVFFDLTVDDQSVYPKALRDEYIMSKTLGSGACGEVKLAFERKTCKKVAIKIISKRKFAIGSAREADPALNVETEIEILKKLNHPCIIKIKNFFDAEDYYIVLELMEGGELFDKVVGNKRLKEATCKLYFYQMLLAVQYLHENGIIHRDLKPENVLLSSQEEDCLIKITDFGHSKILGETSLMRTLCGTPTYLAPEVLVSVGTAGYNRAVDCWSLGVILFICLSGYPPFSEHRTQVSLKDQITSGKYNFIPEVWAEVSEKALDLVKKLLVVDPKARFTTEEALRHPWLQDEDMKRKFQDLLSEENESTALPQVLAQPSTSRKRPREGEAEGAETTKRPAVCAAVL

CC1=C(CO)C(=O)O[C@@H]([C@@H](C)[C@H]2CC[C@H]3[C@@H]4C[C@H]5O[C@]56[C@@H](O)C=CC(=O)[C@]6(C)[C@H]4CC[C@]23C)C1 [WITHAFERIN A]
Activity (PC-3 [1]): Active
Activity (PC-3 [2]): Active
Activity [3]: Active
Activity (DU-145 [4]): 24.75%
Activity [5]: inactive
Activity (PC-3 [6]): Active
Activity (DU-145 [7]): 36.75%
Activity [8]: Active
Activity (PC-3 [9]): Active
Activity (PC-3 [10]): Active
growth inhibition (GI) (DU-145 [11]): Dose-dependent effect
Activity (PC-3 [12]): 60.7%
Activity (PC-3 [13]): Active
Activity (PC-3 [14]): Active
growth inhibition (GI) (PC-3 [15]): Dose-dependent effect
Activity (PC-3 [16]): Active
Activity (PC-3 [17]): Active
inhibition [18]: tde
Activity (PC-3 [19]): Active
Activity [20]: Active
Activity (DU-145 [21]): Active
Activity (PC-3 [22]): Active
Activity [23]: Active
Activity (PC-3 [24]): inactive
Activity [25]: Active
Activity (PC-3 [26]): 62.7%
Activity [27]: Active
Activity [28]: inactive
Activity (PC-3 [29]): Active
Activity [30]: Active
